Compound activity deposited in PubChem by several laboratories.
Sampled rows, rich in hits. Any-hit rate of the full collection: about 4%.
TAAR1 antagonist – human TAAR1 antagonism. CHO RD-HGA16 TAAR1, Fluo-8 calcium fluorescence, antagonist. 360,000 compounds, 1.5% hits. inhibition, % at 3 µM. Q96RJ0;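 active = inhibition above a per-plate cutoff, the mean inhibition of test compounds on that plate plus 3 SD, cut at about 49% in these data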
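System: CHO RD-HGA16 cells bearing hTAAR1. Reagent: EC80 β-phenethylamine stimulus. Schedule: seeding 17-24 h prior, 75-min 37 °C, 30-min RT dye loading. Signal: Fluo-8 intracellular calcium dye fluorescence, real-time kinetic reads. Read-out: % inhibition from peak post-agonist over basal fluorescence ratio. Benchmarks: vehicle wells and EC80 agonist wells. Replicates: n of 1.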
TAAR1 ag – human TAAR1 agonism | Q96RJ0 | AID 624467 | activation, % at 3 µM | 360,000 compounds, 0.99% hits | CHO RD-HGA16 TAAR1, Fluo-8 calcium fluorescence; vehicle wells 0%, saturating PEA agonist 100%;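 active = activation above the mean activation of all test compounds in the run plus 3 SD, cut at about 38% in these data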
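Assay system: CHO-derived RD-HGA16 cells with stable Gα16 and human TAAR1; timing: 17-24 h seeding, 75 min 37 °C dye, 30 min RT; read-out: % activation from peak over basal fluorescence ratio, DMSO-to-PEA scaled; measured by: kinetic Fluo-8 calcium fluorescence; benchmarks: low control DMSO, high control PEA (EC100); doses: 3 µM single concentration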
DAGLB inh – blocks human DAGLB lipase activity; HEK293T DAGLB membrane lysate, EnzChek fluorogenic substrate; inhibition, % at 5.17 µM; 340,000 compounds, 0.059% hits; AID 504411; in the data active = inhibition above about 34%
MPTP inh – blocks calcium-induced mitochondrial swelling | isolated mouse mitochondria, Ca2+ swelling absorbance, 30 min | inhibition, % at 10 µM | 360,000 compounds, 1.4% hits | AID 602449;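 active = inhibition of 50% or more, scaled per plate between neutral and stimulator controls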
GPR7 antag – blocks human GPR7 receptor signaling; P48145; GPR7-expressing cells, fluorescence antagonist assay; inhibition, % at 4.4 µM; 290,000 compounds, 1.1% hits; AID 1861; in the data active = inhibition above about 16%, passing the limit was not always enough;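 note: cells stimulated with the agonist NPW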
Target sequence (P48145 whole entry, looked up): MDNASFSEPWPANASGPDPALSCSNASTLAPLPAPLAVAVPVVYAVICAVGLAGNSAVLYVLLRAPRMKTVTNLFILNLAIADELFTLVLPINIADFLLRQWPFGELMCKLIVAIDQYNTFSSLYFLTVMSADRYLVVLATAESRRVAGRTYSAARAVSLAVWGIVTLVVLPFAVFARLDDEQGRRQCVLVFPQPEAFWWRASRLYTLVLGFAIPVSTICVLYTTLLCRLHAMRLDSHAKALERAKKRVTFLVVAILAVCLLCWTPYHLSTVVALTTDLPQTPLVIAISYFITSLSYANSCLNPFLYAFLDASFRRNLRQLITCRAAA
Of the large screens only hits and unclear results are named; the others gave an inactive call.

Cc1cccc(NC(=O)C(=O)NCCc2c[nH]c3ccccc23)c1C	none
Cc1cc(F)ccc1-c1cc(C(=O)NCc2ccc(C(F)(F)F)cc2)[nH]n1	TAAR1 antagonist 71, TAAR1 ag 56 (no result: DAGLB inh, GPR7 antag)
CC(=O)Nc1cccc(NC(=O)CSc2ncc(-c3ccc(Cl)cc3)n2Cc2ccco2)c1	TAAR1 antagonist 85, GPR7 antag 37
CCOC(=O)CN(C(=O)c1snc(C(N)=O)c1N)C(C(=O)NCCC(C)C)c1ccc(C)cc1 (centres undefined)	none (no result: GPR7 antag)
Cn1nc(C(F)(F)F)c(-c2cccc(C(F)(F)F)c2)c1NC(=O)c1ccco1	none
Cc1cc(/C=C2\C(=N)N3N=C(CC(=O)N4CCOCC4)SC3=NC2=O)c(C)n1-c1ccccc1	none
COCC(C)NC(=O)CSc1nc2ccccc2c(=O)n1CCc1ccc(S(N)(=O)=O)cc1 (centres undefined)	TAAR1 antagonist 54
COC(=O)C1=C(C)N(Cc2cccc(C(F)(F)F)c2)C(=NCc2ccc3c(c2)OCO3)NC1c1cccc(Cl)c1 (centres undefined)	none (no result: DAGLB inh, MPTP inh, GPR7 antag)
Cc1nn(-c2ccccc2)c2nc(N)c(C#N)c(-c3ccc(O)c(O)c3)c12	TAAR1 antagonist 51
CN(CC(=O)Nc1cccc(F)c1)CC(=O)Nc1cccc(S(=O)(=O)N(C)c2ccccc2)c1	TAAR1 antagonist 62.8 (no result: GPR7 antag)
COc1cccc(CN2CCC(C(=O)Nc3ccc(-c4cccc(C)c4)cc3)CC2)c1O	TAAR1 ag 38
COC(=O)c1cc2c(c3c4cc(C)ccc4n(S(=O)(=O)c4cccc(C)c4)c13)C(=O)N(Cc1ccccc1OC)C2	none (no result: DAGLB inh, MPTP inh, GPR7 antag)
O=C(Nc1cccc(S(=O)(=O)N2CCOCC2)c1)c1cc(S(=O)(=O)N2CCOCC2)c(Cl)cc1Cl	TAAR1 antagonist 76.2 (no result: GPR7 antag)
COc1cccc(-c2ccc(NC(=O)C3CCCN(Cc4cnn(C(C)C)c4)C3)cc2)c1 (centres undefined)	GPR7 antag 20.2
CN(CC(=O)Nc1cccc(F)c1)CC(=O)Nc1cccc2ccccc12	TAAR1 antagonist 58.8, TAAR1 ag 45.8 (no result: GPR7 antag)
Cn1cccc1C1Nc2ccccc2NC2=C1C(=O)CC(C)(C)C2 (centres undefined)	TAAR1 antagonist 56
CCOC(=O)C1CCN(c2cc3c(cc2NC(=O)c2ccccc2F)n(C)c(=O)n3C)CC1	none
COc1ccc(C(=O)Nc2ccc(-c3ccc(C)o3)cc2)cc1S(=O)(=O)N1CCOCC1	TAAR1 antagonist 67.8
CCCC1/C(=N/O)CC(c2ccccc2)NC1c1ccccc1 (centres undefined)	TAAR1 antagonist 57.4
O=C(CN(c1cccc(C(F)(F)F)c1)S(=O)(=O)c1ccc(Cl)c([N+](=O)[O-])c1)NCc1ccccc1Cl	none
Cc1ccc2c(c1)C(=O)C(=O)N2Cc1ccc(C(F)(F)F)cc1	TAAR1 antagonist 55.5 (no result: GPR7 antag)
CN(C)c1ccc(CC(=O)N2CCCC(c3cc(C(=O)Nc4ccc(C(C)(C)C)cc4)no3)C2)cc1 (centres undefined)	TAAR1 antagonist 55.5 (no result: DAGLB inh, GPR7 antag)
COc1ccc(C(=O)Nc2cccc(-c3csc(C)n3)c2)cc1S(=O)(=O)N1CCCC1	TAAR1 antagonist 52.3 (no result: GPR7 antag)
c1ccc(Cn2ncc3c(NCc4ccco4)ncnc32)cc1	none
CC1=C/C(=C(\c2cc(C)c(O)c(Br)c2)c2ccccc2S(=O)(=O)O)C=C(Br)C1=O	none
O=C(NCCn1cc(SCc2ccccc2F)c2ccccc21)c1c(F)cccc1F	TAAR1 antagonist 83
CC(=O)Nc1ccc(N/C(N)=N/c2nc(C)cc(C)n2)cc1	none
COc1cc(C#Cc2c(-c3cncn3C)n(C)c3ccc(-c4ccc(CN5CCOCC5)cc4)cc23)cc(OC)c1	TAAR1 antagonist 56.2 (no result: GPR7 antag)
CCCCCCC12C(=Cc3cc4c(cc31)OCCO4)c1cc(OC)c(OC)cc1C(CC(=O)O)N2C(=O)OC (centres undefined)	none (no result: DAGLB inh, MPTP inh, GPR7 antag)
O=C(Nc1ccccc1C(=O)O)c1cc(S(=O)(=O)N2CCCCCC2)ccc1Cl	none
O=C(/C=C/c1cccs1)c1ccco1	none (no result: GPR7 antag)
O=C(NCc1ccccc1)[C@@H]1CCCN1C(=O)[C@H]1CCCN1C(=O)c1cccc2ccccc12	none (no result: DAGLB inh, MPTP inh, GPR7 antag)
O=C(CN1CCN(Cc2ccc3c(c2)OCO3)CC1)c1c[nH]c2ccccc12	TAAR1 ag 38.1
COc1cc(SC)ccc1C(=O)NCCc1c[nH]c2ccccc12	none
COc1ccc(CCNC(=O)c2cc(-c3ccccc3O)n[nH]2)cc1OC	none
CCCCc1cc(=O)oc2cc(C)c(CN3CCCC3)c(O)c12	none
Cc1ccc(C(=O)NCC(=O)N2CCN(c3ccccc3O)CC2)s1	none (no result: GPR7 antag)
Cc1cc(/C=C2\SC(=S)NC2=O)c(C)n1-c1ccccc1	none (no result: DAGLB inh)
O=C(N[C@H](C(=O)N1CCC[C@H]1C(=O)NCCc1ccccc1Cl)c1ccccc1)c1ccc(Cl)c(Cl)c1	none (no result: DAGLB inh, MPTP inh, GPR7 antag)
Oc1nc(Nc2cccc(Cl)c2)sc1/C=C1\C=Nc2ccccc21	TAAR1 antagonist 54.1
